Experimental data published in ChEMBL document CHEMBL4052804, “Design and synthesis of piperazine acetate podophyllotoxin ester derivatives targeting tubulin depolymerization as new anticancer agents” (Bioorg Med Chem Lett, 2017).

Assays:
MCF7 [1] = assay: Induction of apoptosis in human MCF7 cells assessed as viable cells at 12 uM after 24 hrs by Annexin-V-FITC/propidium iodide staining based flow cytometric method (reference value: 91.6 to 92.7%); format: functional; settings: MCF7, 24 h, read-out: Activity
MCF7 [2] = assay: Induction of apoptosis in human MCF7 cells assessed as early apoptotic cells at 8 uM after 24 hrs by Annexin-V-FITC/propidium iodide staining based flow cytometric method (reference value: 2.36 to 2.86%); format: functional
MCF7 [3] = assay: Cell cycle arrest in human MCF7 cells assessed as accumulation at G1 phase at 0.6 uM after 8 hrs by propidium iodide staining based flow cytometric method (reference value: 60.19 to 60.87%); format: functional
MCF7 [4] = assay: Cell cycle arrest in human MCF7 cells assessed as accumulation at G2/M phase at 0.9 uM after 12 hrs by propidium iodide staining based flow cytometric method (reference value: 5.43 to 13.68%); format: functional
MCF7 [5] = assay: Induction of apoptosis in human MCF7 cells assessed as early apoptotic cells at 4 uM after 24 hrs by Annexin-V-FITC/propidium iodide staining based flow cytometric method (reference value: 2.36 to 2.86%); format: functional
MCF7 [6] = assay: Cytotoxicity against human MCF7 cells after 24 hrs by MTT assay; format: functional, cell-based; settings: MCF7, 24 h
In short: (§1)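 In vitro antiproliferative screen by MTT assay against human MCF-7 breast, HeLa cervical, A549 lung adenocarcinoma and HepG-2 hepatoma cells. Output is the IC50.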

MCF7 [7] = assay: Induction of apoptosis in human MCF7 cells assessed as late apoptotic cells at 8 uM after 24 hrs by Annexin-V-FITC/propidium iodide staining based flow cytometric method (reference value: 2 to 3.7%); format: functional
MCF7 [8] = assay: Cell cycle arrest in human MCF7 cells assessed as accumulation at G1 phase at 0.6 uM after 16 hrs by propidium iodide staining based flow cytometric method (reference value: 60.19 to 60.87%); format: functional
MCF7 [9] = assay: Cell cycle arrest in human MCF7 cells assessed as accumulation at S phase at 0.6 uM after 8 hrs by propidium iodide staining based flow cytometric method (reference value: 29.55 to 32.22%); format: functional
MCF7 [10] = assay: Cell cycle arrest in human MCF7 cells assessed as accumulation at G2/M phase at 0.3 uM after 12 hrs by propidium iodide staining based flow cytometric method (reference value: 5.43 to 13.68%); format: functional
MCF7 [11] = assay: Induction of apoptosis in human MCF7 cells assessed as viable cells at 2 uM after 24 hrs by Annexin-V-FITC/propidium iodide staining based flow cytometric method (reference value: 91.6 to 92.7%); format: functional; settings: MCF7, 24 h, read-out: Activity
MCF7 [12] = assay: Induction of apoptosis in human MCF7 cells assessed as viable cells at 4 uM after 24 hrs by Annexin-V-FITC/propidium iodide staining based flow cytometric method (reference value: 91.6 to 92.7%); format: functional; settings: MCF7, 24 h, read-out: Activity
MCF7 [13] = assay: Induction of apoptosis in human MCF7 cells assessed as late apoptotic cells at 12 uM after 24 hrs by Annexin-V-FITC/propidium iodide staining based flow cytometric method (reference value: 2 to 3.7%); format: functional
HepG2 = assay: Cytotoxicity against human HepG2 cells after 24 hrs by MTT assay; format: functional, cell-based; settings: HepG2, 24 h; in short: as §1
MCF7 [14] = assay: Cell cycle arrest in human MCF7 cells assessed as accumulation at G1 phase at 0.6 uM after 12 hrs by propidium iodide staining based flow cytometric method (reference value: 58.69 to 62.23%); format: functional
MCF7 [15] = assay: Cell cycle arrest in human MCF7 cells assessed as accumulation at S phase at 0.3 uM after 12 hrs by propidium iodide staining based flow cytometric method (reference value: 27.63 to 32.34%); format: functional
MCF7 [16] = assay: Induction of apoptosis in human MCF7 cells assessed as necrotic cells at 8 uM after 24 hrs by Annexin-V-FITC/propidium iodide staining based flow cytometric method (reference value: 2.35 to 2.49%); format: functional
MCF7 [17] = assay: Cell cycle arrest in human MCF7 cells assessed as accumulation at S phase at 0.6 uM after 4 hrs by propidium iodide staining based flow cytometric method (reference value: 29.55 to 32.22%); format: functional
MCF7 [18] = assay: Induction of apoptosis in human MCF7 cells assessed as necrotic cells at 2 uM after 24 hrs by Annexin-V-FITC/propidium iodide staining based flow cytometric method (reference value: 2.35 to 2.49%); format: functional
L02 = assay: Cytotoxicity against human L02 cells after 24 hrs by MTT assay; format: cell-based; settings: L02, 24 h
In short: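 Normal human liver L02 cells were tested at multiple concentrations in an MTT assay. Output is the median cytotoxic concentration (CC50).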

MCF7 [19] = assay: Cell cycle arrest in human MCF7 cells assessed as accumulation at S phase at 0.9 uM after 12 hrs by propidium iodide staining based flow cytometric method (reference value: 27.63 to 32.34%); format: functional
MCF7 [20] = assay: Induction of apoptosis in human MCF7 cells assessed as viable cells at 8 uM after 24 hrs by Annexin-V-FITC/propidium iodide staining based flow cytometric method (reference value: 91.6 to 92.7%); format: functional; settings: MCF7, 24 h, read-out: Activity
MCF7 [21] = assay: Induction of apoptosis in human MCF7 cells assessed as late apoptotic cells at 4 uM after 24 hrs by Annexin-V-FITC/propidium iodide staining based flow cytometric method (reference value: 2 to 3.7%); format: functional
MCF7 [22] = assay: Induction of apoptosis in human MCF7 cells assessed as necrotic cells at 12 uM after 24 hrs by Annexin-V-FITC/propidium iodide staining based flow cytometric method (reference value: 2.35 to 2.49%); format: functional
MCF7 [23] = assay: Cell cycle arrest in human MCF7 cells assessed as accumulation at S phase at 0.6 uM after 12 hrs by propidium iodide staining based flow cytometric method (reference value: 27.63 to 32.34%); format: functional
MCF7 [24] = assay: Induction of apoptosis in human MCF7 cells assessed as late apoptotic cells at 2 uM after 24 hrs by Annexin-V-FITC/propidium iodide staining based flow cytometric method (reference value: 2 to 3.7%); format: functional
HeLa = assay: Cytotoxicity against human HeLa cells after 24 hrs by MTT assay; format: functional, cell-based; in short: as §1
MCF7 [25] = assay: Induction of apoptosis in human MCF7 cells assessed as early apoptotic cells at 2 uM after 24 hrs by Annexin-V-FITC/propidium iodide staining based flow cytometric method (reference value: 2.36 to 2.86%); format: functional
MCF7 [26] = assay: Cell cycle arrest in human MCF7 cells assessed as accumulation at G1 phase at 0.6 uM after 4 hrs by propidium iodide staining based flow cytometric method (reference value: 60.19 to 60.87%); format: functional
MCF7 [27] = assay: Induction of apoptosis in human MCF7 cells assessed as necrotic cells at 4 uM after 24 hrs by Annexin-V-FITC/propidium iodide staining based flow cytometric method (reference value: 2.35 to 2.49%); format: functional
MCF7 [28] = assay: Cell cycle arrest in human MCF7 cells assessed as accumulation at S phase at 0.6 uM after 16 hrs by propidium iodide staining based flow cytometric method (reference value: 29.55 to 32.22%); format: functional
MCF7 [29] = assay: Induction of apoptosis in human MCF7 cells assessed as early apoptotic cells at 12 uM after 24 hrs by Annexin-V-FITC/propidium iodide staining based flow cytometric method (reference value: 2.36 to 2.86%); format: functional
MCF7 [30] = assay: Cell cycle arrest in human MCF7 cells assessed as accumulation at G1 phase at 0.3 uM after 12 hrs by propidium iodide staining based flow cytometric method (reference value: 58.69 to 62.23%); format: functional
MCF7 [31] = assay: Cell cycle arrest in human MCF7 cells assessed as accumulation at G1 phase at 0.9 uM after 12 hrs by propidium iodide staining based flow cytometric method (reference value: 58.69 to 62.23%); format: functional
A549 = assay: Cytotoxicity against human A549 cells after 24 hrs by MTT assay; format: functional, cell-based; settings: A549, 24 h; in short: as §1
MCF7 [32] = assay: Cell cycle arrest in human MCF7 cells assessed as accumulation at G2/M phase at 0.6 uM after 4 hrs by propidium iodide staining based flow cytometric method (reference value: 7.59 to 9.58%); format: functional
MCF7 [33] = assay: Cell cycle arrest in human MCF7 cells assessed as accumulation at G2/M phase at 0.6 uM after 16 hrs by propidium iodide staining based flow cytometric method (reference value: 7.59 to 9.58%); format: functional
MCF7 [34] = assay: Cell cycle arrest in human MCF7 cells assessed as accumulation at G2/M phase at 0.6 uM after 8 hrs by propidium iodide staining based flow cytometric method (reference value: 7.59 to 9.58%); format: functional
MCF7 [35] = assay: Cell cycle arrest in human MCF7 cells assessed as accumulation at G2/M phase at 0.6 uM after 12 hrs by propidium iodide staining based flow cytometric method (reference value: 5.43 to 13.68%); format: functional

COc1cc([C@@H]2c3cc4c(cc3[C@H](O)[C@H]3COC(=O)[C@H]23)OCO4)cc(OC)c1OC [PODOFILOX]
viability at 12 µM (MCF7 [1]): 62.8%
Activity (MCF7 [2]): 10.1%
Activity (MCF7 [3]): 37.52%
Activity (MCF7 [4]): 72.04%
Activity (MCF7 [5]): 7.87%
IC50 (MCF7 [6]): 7.13 µM
Activity (MCF7 [7]): 12.4%
Activity (MCF7 [8]): 11.02%
Activity (MCF7 [9]): 31.73%
Activity (MCF7 [10]): 29.49%
viability at 2 µM (MCF7 [11]): 84.2%
viability at 4 µM (MCF7 [12]): 79.4%
Activity (MCF7 [13]): 17.4%
IC50 (HepG2): 5.81 µM
Activity (MCF7 [14]): 20.81 - 27.26%
Activity (MCF7 [15]): 30.34%
Activity (MCF7 [16]): 4.65%
Activity (MCF7 [17]): 29.63%
Activity (MCF7 [18]): 1.69%
IC50 (L02): 3.72 µM
Activity (MCF7 [19]): 19.79%
viability at 8 µM (MCF7 [20]): 72.9%
Activity (MCF7 [21]): 10.5%
Activity (MCF7 [22]): 6.65%
Activity (MCF7 [23]): 27.34 - 31.52%
Activity (MCF7 [24]): 8.61%
IC50 (HeLa): 7.45 µM
Activity (MCF7 [25]): 5.5%
Activity (MCF7 [26]): 47.97%
Activity (MCF7 [27]): 2.34%
Activity (MCF7 [28]): 26.78%
Activity (MCF7 [29]): 13.4%
Activity (MCF7 [30]): 40.17%
Activity (MCF7 [31]): 8.17%
IC50 (A549): 9.34 µM
Activity (MCF7 [32]): 22.4%
Activity (MCF7 [33]): 62.2%
Activity (MCF7 [34]): 30.75%
Activity (MCF7 [35]): 45.4 - 47.67%
